Calls of active or inactive are those of the source. No cut-off for these calls is given here.
How the values were obtained:
Rattus norvegicus [1] = test: Increase of pain perception in Wistar rat assessed as latency at 20 to 40 mg/kg, ip measured after 30 to 45 mins by hotplate method in presence of AM251; type: functional, organism-based
Summary of the method: (§1)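 Individually housed rats (22 °C, 12:12 h light–dark, food and water ad libitum) were randomized to ip vehicle, 10, 20 or 40 mg/kg. Extra groups (n = 10) got 20 or 40 mg/kg 15 min after AM251 (3 mg/kg ip); another group got AM251 alone. Pain perception was read as hot-plate latency to signs of discomfort.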

Rattus norvegicus [2] = test: Effect on sleep-awake cycle in Wistar rat assessed as increase in rapid eye movement sleep at 20 mg/kg, ip measured up to 4 hrs by electromyographic analysis in presence of AM251; type: functional, organism-based; set-up: dose 20 mg/kg
Summary of the method: (§2)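 Rats (n = 6/group) had two hippocampal EEG electrodes implanted stereotaxically under ketamine/xylazine/acepromazine anaesthesia, then recovered 10 days and habituated 24 h. Two ip injections 15 min apart: DMSO (1 ml/kg) or AM251, then vegetal oil (1 ml/kg) or test drug. Dosing was at dark-phase onset. Wake, SWS and REMS were scored from EEG/EMG as time per hour over 12 h, plus sleep latency.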

Rattus norvegicus [3] = test: Reduction of core temperature in Wistar rat at 10 to 40 mg/kg, ip measured up to 45 mins in presence of AM251; type: functional, organism-based
Summary of the method: (§3)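 Individually housed rats (22 °C, 12:12 h light–dark) were randomized to ip vehicle, 10, 20 or 40 mg/kg. Extra groups (n = 10) got 20 or 40 mg/kg 15 min after AM251 (3 mg/kg ip), plus an AM251-alone group. Core temperature was measured with a rectal probe after injection.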

Rattus norvegicus [4] = test: Reduction of core temperature in Wistar rat at 10 to 40 mg/kg, ip after 15 mins; type: functional; conditions: dose mg/kg 10-40; route intraperitoneal; summary of the method: as §3
Rattus norvegicus [5] = test: Reduction of core temperature in Wistar rat at 10 to 40 mg/kg, ip up to 45 mins; type: functional; conditions: dose mg/kg 10-40; route intraperitoneal; summary of the method: as §3
Rattus norvegicus [6] = test: Effect on sleep-awake cycle in Wistar rat assessed as increase in non rapid eye movement sleep at 20 mg/kg, ip measured up to 4 hrs by electromyographic analysis; type: functional, organism-based; set-up: dose 20 mg/kg; summary of the method: as §2
Rattus norvegicus [7] = test: Reduction of core temperature in ip dosed Wistar rat up to 45 mins; type: functional, organism-based; summary of the method: as §3
Rattus norvegicus [8] = test: Increase of pain perception in Wistar rat assessed as latency at 10 to 40 mg/kg, ip measured after 30 to 45 mins by hotplate method; type: functional, organism-based; summary of the method: as §1
Rattus norvegicus [9] = test: Increase of pain perception in ip dosed Wistar rat assessed as latency after 30 to 45 mins by hotplate method; type: functional, organism-based; summary of the method: as §1
Rattus norvegicus [10] = test: Induction addiction in Wistar rat at 20 mg/kg, ip assessed as signs of dependence; type: ADME, organism-based; set-up: dose 20 mg/kg, route intraperitoneal; conditions: in vivo
Summary of the method: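 Conditioned place preference test at 20 mg/kg; time spent in the drug-paired compartment A was recorded as the index of rewarding effect or dependence.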

Rattus norvegicus [11] = test: Effect on sleep-awake cycle in Wistar rat assessed as increase in rapid eye movement sleep at 20 mg/kg, ip measured up to 4 hrs by electromyographic analysis; type: functional, organism-based; set-up: dose 20 mg/kg; summary of the method: as §2

For CCCCCC[C@H](C/C=C\CCCCCCCC(=O)N1CC2CC1CN2C)OC(=O)Cc1ccccc1 (stereo partly specified), the Activity (Rattus norvegicus [1]) was “inactive”, the Activity (Rattus norvegicus [2]) was “inactive” and the Activity (Rattus norvegicus [3]) was “inactive”. The T (Rattus norvegicus [4]) was 1 °C, the T (Rattus norvegicus [5]) was 1.5 °C and the Activity (Rattus norvegicus [6]) was “Active”. For the same molecule, the Activity (Rattus norvegicus [7]) was “inactive”, the Activity (Rattus norvegicus [8]) was “Active” and the Activity (Rattus norvegicus [9]) was “inactive”. For the same molecule, the Activity (Rattus norvegicus [10]) was “Non-toxic” and the Activity (Rattus norvegicus [11]) was “Active”.

Source: ChEMBL document CHEMBL1155512, “Chemoenzymatic synthesis and cannabinoid activity of a new diazabicyclic amide of phenylacetylricinoleic acid” (Bioorg Med Chem Lett, 2010)
